CHO parental Ca – ATP-evoked calcium signal inhibitors, parental CHO, primary screen, counter-screen for OX1R antagonist project, cell-based, fluorescence, Fluo-8 calcium dye; hit rate 0.63% among 330,000; parental CHO-K1, ATP-induced calcium, Fluo-8 fluorescence; inhibition, % at 5.6 µM; AID 463079, 2010;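 active = inhibition above that plate's mean sample inhibition plus 3 SD, cut at about 26% in these data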
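material = parental CHO cells | also added = ATP as calcium-mobilizing challenge | dosing = single point at 5.6 µM | detection = intracellular calcium via Fluo-8 no-wash fluorescent dye | read-out = % inhibition | benchmarks = low control ATP plus DMSO, high control DMSO only | repeats = one well per compound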
OX1R antag-1 – OX1R (HCRTR1) antagonists, primary screen, fluorescence, CHO/OX1R cells, Fluo-8 calcium, orexin A; Fluo-8 calcium fluorescence; Orexin/Hypocretin receptor type 1 (Homo sapiens), O43613; AID 434989, 2010; inhibition, % at 5 µM; hit rate 0.43% among 330,000;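 active = inhibition above its plate's threshold, mean inhibition of all tested compounds on the plate plus 3 SD, cut at about 37% in these data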
Target sequence (O43613 whole entry, looked up): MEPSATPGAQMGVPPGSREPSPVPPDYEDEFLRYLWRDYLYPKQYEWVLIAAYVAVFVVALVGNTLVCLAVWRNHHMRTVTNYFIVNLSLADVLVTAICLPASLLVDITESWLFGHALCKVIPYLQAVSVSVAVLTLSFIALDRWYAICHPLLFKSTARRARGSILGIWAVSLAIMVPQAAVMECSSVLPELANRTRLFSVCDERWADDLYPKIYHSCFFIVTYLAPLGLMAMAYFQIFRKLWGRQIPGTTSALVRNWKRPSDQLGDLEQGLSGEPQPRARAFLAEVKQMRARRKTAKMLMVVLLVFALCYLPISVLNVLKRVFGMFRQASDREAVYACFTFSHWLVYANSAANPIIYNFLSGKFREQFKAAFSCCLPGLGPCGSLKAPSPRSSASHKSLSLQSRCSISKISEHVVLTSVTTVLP
GalR3 antag – GalR3 antagonists in HEK293 cells, primary screen, cell-based, fluorescence readout; Galanin receptor type 3 (Homo sapiens), O60755; HEK293 GalR3-CNG cAMP membrane potential fluorescence; galR3 body fused to GalR1 C-terminus; inhibition, % at 3 µM; hit rate 0.44% among 360,000;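 active = inhibition above the screen-wide average plus 3 SD, cut at about 13% in these data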;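 also: forskolin and galanin both at EC90 stimulate the cells; cAMP rise reported by CNG channel membrane potential dye signal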
TAAR1 agonist – human TAAR1 agonists, primary screen, Fluo-8 calcium fluorescence, CHO RD-HGA16 cells. Trace amine-associated receptor 1 (Homo sapiens), Q96RJ0. vehicle wells 0%, saturating PEA agonist 100%. hit rate 0.99% among 360,000. activation, % at 3 µM;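 active = activation above the mean activation of all test compounds in the run plus 3 SD, cut at about 38% in these data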
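test system = CHO RD-HGA16 cells carrying human TAAR1 plus Gα16 | schedule = 17-24 h seeding, 75 min 37 °C dye, 30 min RT | compound dosing = 3 µM single concentration | control set = DMSO and PEA EC100 | replicates = n 1 | signal = Fluo-8 fluorescence, 5 s baseline then 140 s kinetic read | measure = percent activation vs PEA EC100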
OX1R antag-2 – antagonists of human orexin 1 receptor (OX1R); Orexin/Hypocretin receptor type 1 (Homo sapiens), O43613; OX1R-expressing cells, FRET antagonist read-out; inhibition, % at 6.6 µM; AID 485270, 2010; hit rate 1.8% among 330,000; in the data active = inhibition mostly above about 38%, no sharp cut-off; inactive = mostly below about 40%
TAAR1 antagonist – human TAAR1 antagonists, primary screen, Fluo-8 calcium fluorescence, CHO RD-HGA16 cells; inhibition, % at 3 µM; hit rate 1.5% among 360,000; antagonist;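 active = inhibition above a per-plate cutoff, the mean inhibition of test compounds on that plate plus 3 SD, cut at about 49% in these data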
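System: CHO RD-HGA16 cells bearing hTAAR1. Reagent: EC80 β-phenethylamine stimulus. Schedule: seeding 17-24 h prior, 75-min 37 °C, 30-min RT dye loading. Signal: Fluo-8 intracellular calcium dye fluorescence, real-time kinetic reads. Read-out: % inhibition from peak post-agonist over basal fluorescence ratio. Benchmarks: vehicle wells and EC80 agonist wells. Replicates: n of 1.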
A number is an active result; 0 = inactive; - = no result given. In the library only some 4.3% were active in any assay of this set; here they are far more common.

SMILES | CHO parental Ca | OX1R antag-1 | GalR3 antag | TAAR1 agonist | OX1R antag-2 | TAAR1 antagonist
O=C(COC(=O)c1cc(-c2cccs2)nc2ccccc12)NCc1ccco1 | 0 | 0 | 0 | 0 | 72.3 | 0
O=C(Oc1ccc(C(=S)N2CCOCC2)cc1)c1ccccc1[N+](=O)[O-] | 0 | 0 | 0 | 0 | 56 | 0
c1ccc2c(c1)OCCOCCOc1ccccc1OCCOCCO2 | 0 | 0 | 0 | 0 | 0 | 53
COc1cccc(N(C(=O)c2ccco2)c2nc(-c3sc(NC(=O)c4ccco4)nc3C)cs2)c1 | 0 | 0 | 0 | 0 | 0 | 51
COc1ccccc1NC(=O)COC(=O)Cn1cnc2c1c(=O)n(C)c(=O)n2C | 0 | 0 | 0 | 0 | 0 | 0
COc1cc2ccc(CC(N)=O)cc2cc1OC | - | - | 0 | 0 | - | 0
CC(C)(C)C(=O)Nc1ccc(S(=O)(=O)N2CCC(c3nc4ccccc4[nH]3)CC2)cc1 | 0 | 0 | 0 | 0 | 0 | 0
Nc1ccc(C(=O)OCCCc2nc3cc4ccccc4cc3[nH]2)cc1 | 0 | 0 | 0 | 0 | 41 | 0
CCC(C)c1ccc(NC(=S)NCCn2cc(Cl)cn2)cc1 (stereo not drawn) | 45 | 0 | 0 | 0 | 0 | 0
O=C(NCc1ccc(F)cc1)C1CCCN1S(=O)(=O)c1ccccc1C(F)(F)F (stereo not drawn) | 0 | 0 | 0 | 0 | 0 | 0
Cc1cc(C)n(CCc2nc(-c3ccc(C)o3)cs2)n1 | 0 | 0 | 0 | 0 | 0 | 0
Cc1ccc(N=Nc2ccc(O)cc2)c(Br)c1 | 56 | 0 | 0 | 0 | 0 | 0
CCCCCCCCOC(=O)c1c(CSC(=N)N)n(C)c2cc(Br)c(OC(C)=O)cc12 | 0 | 0 | 0 | 90 | 0 | 0
CN(C(=S)Nc1ccc(Oc2ccccc2)cc1)C1CCCCC1 | 29 | 0 | 0 | 0 | 0 | 0
CC(=O)N1CCCc2cc(S(=O)(=O)N3CCCC(C(=O)N4CCN(c5ccccc5)CC4)C3)ccc21 (stereo not drawn) | 0 | 0 | 0 | 0 | 0 | 0
COCCNC(=O)c1cnn2c(C(F)F)cc(-c3ccc(C)cc3)nc12 | 0 | 0 | 0 | 0 | 0 | 0
CC1=NNC(=O)C1Cc1ccccc1C (stereo not drawn) | 0 | 0 | 0 | 0 | 0 | 0
O=C(COC(=O)c1cccc(S(=O)(=O)N2CCOCC2)c1)NC1CCCCC1 | - | - | 0 | 0 | - | 0
COc1ccc(-n2nc3c(N)n[nH]c3cc2=O)cc1 | 0 | 0 | 0 | 0 | 54 | 0
O=C(O)CCCNc1cc(N2CCN(C(=O)c3ccco3)CC2)c2noc3c2c1C(=O)c1ccccc1-3 | 0 | 0 | 0 | 0 | 57.6 | 0
CC(C)(C)c1cc(NC(=O)COC(=O)c2ccc(O)cc2O)n(-c2ccccc2)n1 | 0 | 0 | 0 | 0 | 0 | 0
COc1cc(C(=O)ON=C2C=C(C)C(=O)C(C)=C2)cc(OC)c1OC | 0 | 0 | 0 | 0 | 75 | 0
CCc1cc(Cn2nc(-c3ccccc3)cc2C(=O)NCc2cccs2)on1 | 49.7 | 0 | 0 | 0 | 0 | 63.2
COc1cc2c(cc1OC)[N+]([O-])=C(c1ccccc1)C2=O | - | - | 0 | 0 | - | 0
COc1ccc(Cl)cc1NC(=O)CN(C)C(=O)c1sccc1-c1ccccc1 | 0 | 0 | 0 | 0 | 39 | 0
Cn1c(N)c(C(=O)COC(=O)Cc2ccc(Br)cc2)c(=O)n(C)c1=O | 0 | 0 | 0 | 0 | 0 | 0
C=CCOc1cccc(CNCc2ccncc2)c1 | - | - | 0 | 0 | - | 0
Cc1ccccc1Nc1c(-c2ccc(N3CCOCC3)cc2)nc2cnccn12 | 0 | 0 | 0 | 0 | 0 | 0
O=C(COc1ccccc1)Nc1cccc(-c2nc3ccccc3[nH]2)c1 | 0 | 0 | 0 | 0 | 0 | 48.9
COC(=O)c1cc2c(c3c4cc(F)ccc4n(C(=O)c4ccccc4)c13)C(=O)N(C1CCCCC1)C2 | - | - | 0 | 0 | - | 0

Compound activity: PubChem BioAssay, The Scripps Research Institute Molecular Screening Center
